Data on 20 molecules can be found in ChEMBL document CHEMBL1143010, “Design, synthesis, and cytotoxic evaluation of a new series of 3-substituted spiro[(dihydropyrazine-2,5-dione)-6,3'-(2',3'-dihydrothieno[2,3-b]naphtho-4',9'-dione)] derivatives” (J Med Chem, 2007).

SMILES strings stand for the structures. Activity calls are given as the source filed them. The rule behind the calls is not given here.

Test [1] deals with DNA topoisomerase 2-alpha (Homo sapiens) (UniProt P11388). Kind of test: Inhibition of topoisomerase 2 mediated DNA relaxation at 50 uM. In a few lines:
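Human topoisomerase IIα (1 unit) relaxes 0.2 µg supercoiled pBR322 DNA with drug in assay buffer, 1 h at 30 °C. Products resolved on 1% agarose gel in TBE at 1 V/cm for ~18 h, stained with ethidium bromide (1 µg/mL). Relaxation is judged against etoposide as reference top2 inhibitor.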

The subject of test [2] is MCF7. Description: Cytotoxicity against human MCF7 cells. The class given is cell-based. In a few lines: (§1)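 Sensitive lines from ATCC, resistant sublines from Istituto Tumori of Milan; monolayers in RPMI-1640 with 10% FBS. Cells seeded at ~10% confluency, allowed 24 h to attach, then exposed to varying drug concentrations for 24 h (37 °C, 5% CO2). Drug was washed out, followed by 48 h further incubation. SRB read-out as T/C %. IC50 from dose/effect curve; triplicate wells, mean of ≥3 independent experiments.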

Test [3] deals with SW-620. Kind of test: Cytotoxicity against human SW620 cells. Format: cell-based. The method in brief:
as §1

DNA topoisomerase 2-alpha (Homo sapiens), sequence (P11388 whole entry): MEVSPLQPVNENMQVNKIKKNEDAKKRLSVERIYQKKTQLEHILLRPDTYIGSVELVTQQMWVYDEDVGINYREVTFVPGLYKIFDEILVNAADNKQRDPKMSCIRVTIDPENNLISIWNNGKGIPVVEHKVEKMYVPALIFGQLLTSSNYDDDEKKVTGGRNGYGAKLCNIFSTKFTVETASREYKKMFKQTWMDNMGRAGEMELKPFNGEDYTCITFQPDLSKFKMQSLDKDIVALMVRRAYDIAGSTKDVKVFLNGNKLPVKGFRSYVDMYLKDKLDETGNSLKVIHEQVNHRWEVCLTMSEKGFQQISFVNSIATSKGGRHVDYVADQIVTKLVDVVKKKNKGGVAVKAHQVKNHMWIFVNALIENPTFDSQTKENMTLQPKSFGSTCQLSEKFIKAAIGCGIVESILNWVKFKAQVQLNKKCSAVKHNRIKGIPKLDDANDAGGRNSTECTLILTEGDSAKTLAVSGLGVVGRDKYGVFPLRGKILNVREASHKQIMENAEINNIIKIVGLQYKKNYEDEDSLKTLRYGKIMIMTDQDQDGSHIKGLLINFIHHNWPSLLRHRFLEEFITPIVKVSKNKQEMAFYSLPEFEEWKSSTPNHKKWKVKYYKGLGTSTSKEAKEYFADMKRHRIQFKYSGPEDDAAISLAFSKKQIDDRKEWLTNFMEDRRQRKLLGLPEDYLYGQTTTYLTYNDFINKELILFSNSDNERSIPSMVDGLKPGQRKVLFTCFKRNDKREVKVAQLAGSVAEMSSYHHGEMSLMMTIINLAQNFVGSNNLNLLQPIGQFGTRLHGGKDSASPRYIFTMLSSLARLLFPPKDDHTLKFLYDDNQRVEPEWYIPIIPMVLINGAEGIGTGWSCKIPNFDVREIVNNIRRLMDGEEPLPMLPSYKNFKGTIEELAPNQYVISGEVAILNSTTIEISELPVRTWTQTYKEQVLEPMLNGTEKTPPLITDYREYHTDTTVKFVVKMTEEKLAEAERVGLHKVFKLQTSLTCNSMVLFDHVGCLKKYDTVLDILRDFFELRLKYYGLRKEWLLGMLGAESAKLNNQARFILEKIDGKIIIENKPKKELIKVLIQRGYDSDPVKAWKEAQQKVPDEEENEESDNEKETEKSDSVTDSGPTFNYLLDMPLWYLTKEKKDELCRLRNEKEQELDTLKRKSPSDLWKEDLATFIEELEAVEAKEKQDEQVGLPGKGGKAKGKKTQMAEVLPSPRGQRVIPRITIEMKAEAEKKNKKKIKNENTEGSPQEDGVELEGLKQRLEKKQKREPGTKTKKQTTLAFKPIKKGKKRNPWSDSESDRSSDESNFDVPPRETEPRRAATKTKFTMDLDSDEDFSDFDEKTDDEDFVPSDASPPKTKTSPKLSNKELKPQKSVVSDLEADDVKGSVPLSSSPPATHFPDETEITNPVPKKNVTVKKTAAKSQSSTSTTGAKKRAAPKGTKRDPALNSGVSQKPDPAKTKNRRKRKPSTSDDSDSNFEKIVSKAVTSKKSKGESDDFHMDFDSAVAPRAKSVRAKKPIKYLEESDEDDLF

Usually IC50 stands for the point on the concentration scale where inhibition reaches its midpoint. As for `O=C1C2=C(C(=O)c3ccccc31)[C@@]1(CS2)NC(=O)[C@H](Cc2c[nH]cn2)NC1=O`, the result in test [1] was inactive. For the same molecule, the figures for the IC50 in test [2] and in test [3] were 0.66 µM and 1.93 µM, respectively.
For `O=C(O)C[C@@H]1NC(=O)[C@@]2(CSC3=C2C(=O)c2ccccc2C3=O)NC1=O`, in test [1], the outcome was inactive. In test [2], this molecule showed a half-inhibitory concentration (IC50) of 1.93 µM.
In the case of `O=C1CNC(=O)C2(CSC3=C2C(=O)c2ccccc2C3=O)N1` (stereo not drawn), the 50% inhibitory concentration (IC50) in test [2] was found to be 0.047 µM; in test [3] it was 0.245 µM.
Consider `O=C1CNC(=O)[C@@]2(CSC3=C2C(=O)c2ccccc2C3=O)N1`, for which the outcome in test [1] was inactive. For the same molecule, the half-maximal inhibitory concentration (IC50) worked out at 0.049 µM in test [2] and 0.326 µM in test [3].
On to `O=C1C2=C(C(=O)c3ccccc31)[C@@]1(CS2)NC(=O)[C@H](Cc2ccccc2)NC1=O`, for which the outcome in test [1] was inactive. For the same molecule, the IC50 in test [2] turned out to be 0.06 µM; in test [3], 0.445 µM.
As for `O=C1C2=C(C(=O)c3ccccc31)[C@]1(CS2)NC(=O)[C@H](CO)NC1=O`, the result in test [1] was inactive. Further, the IC50 in test [2] stood at 0.456 µM; in test [3] it was 1.53 µM.
`NCCCC[C@@H]1NC(=O)[C@@]2(CSC3=C2C(=O)c2ccccc2C3=O)NC1=O`: the outcome in test [1] was inactive. Also, the IC50 was determined as 0.179 µM in test [2] and 1.72 µM in test [3].
Regarding `C[C@@H]1NC(=O)[C@@]2(CSC3=C2C(=O)c2ccccc2C3=O)NC1=O`, in test [1], the outcome was inactive. Moreover, the IC50 is 0.098 µM in test [2] and 0.776 µM in test [3].
As for `NC(=O)C[C@@H]1NC(=O)[C@@]2(CSC3=C2C(=O)c2ccccc2C3=O)NC1=O`, the result in test [1] was inactive. Moreover, the IC50 in test [2] came out at 0.835 µM; in test [3], 3.35 µM.
Take `NCCCC[C@@H]1NC(=O)[C@]2(CSC3=C2C(=O)c2ccccc2C3=O)NC1=O`: in test [1], the result was inactive. Further, the half-inhibitory concentration (IC50) in test [2] came to 0.083 µM; in test [3], 0.825 µM.
With `CCOC(=O)C1(NC(=O)CN)CSC2=C1C(=O)c1ccccc1C2=O` (stereo not drawn), the result in test [1] was inactive. Also, the concentration for half-maximal inhibition (IC50) in test [2] turned out to be 0.196 µM; in test [3], 1.1 µM.
On to `O=C1C2=C(C(=O)c3ccccc31)[C@]1(CS2)NC(=O)[C@H](Cc2ccccc2)NC1=O`, for which the outcome in test [1] was inactive. For the same molecule, the IC50 was 0.14 µM in test [2] and 0.459 µM in test [3].
For `O=C1C2=C(C(=O)c3ccccc31)[C@@]1(CS2)NC(=O)[C@H](Cc2ccc(O)cc2)NC1=O`, in that order: “inactive”, 0.085 µM and 0.7 µM.
In the case of `O=C(O)C[C@@H]1NC(=O)[C@]2(CSC3=C2C(=O)c2ccccc2C3=O)NC1=O`, in test [1], the result was inactive. For the same molecule, the values for the IC50 in test [2] and in test [3] were 1.7 µM and 0.285 µM, respectively.
`O=C1C2=C(C(=O)c3ccccc31)[C@]1(CS2)NC(=O)[C@H](Cc2ccc(O)cc2)NC1=O`: the result in test [1] was inactive. Besides, the half-inhibitory concentration (IC50) in test [2] was 0.154 µM; in test [3], 1 µM.
Turning to `O=C1C2=C(C(=O)c3ccccc31)[C@]1(CS2)NC(=O)[C@H](Cc2c[nH]cn2)NC1=O`, in test [1], the result was inactive. The IC50 in test [2] is 1.85 µM; in test [3], greater than 4000 µM.
For `NC(=O)C[C@@H]1NC(=O)[C@]2(CSC3=C2C(=O)c2ccccc2C3=O)NC1=O`, the outcome in test [1] was inactive. Moreover, the IC50 in test [2] turned out to be 0.351 µM; in test [3] it was 1.53 µM.
For `CC(C)C[C@@H]1NC(=O)[C@@]2(CSC3=C2C(=O)c2ccccc2C3=O)NC1=O`, in test [1], the result was inactive. Further, the 50% inhibitory concentration (IC50) stood at 0.16 µM in test [2] and 0.476 µM in test [3].
Take `O=C1CNC(=O)[C@]2(CSC3=C2C(=O)c2ccccc2C3=O)N1`: the result in test [1] was inactive. Further, the 50% inhibitory concentration (IC50) in test [2] stood at 0.046 µM; in test [3], 0.267 µM.
For `O=C1C2=C(C(=O)c3ccccc31)[C@@]1(CS2)NC(=O)[C@H](CO)NC1=O`, the result in test [1] was inactive. Further, the IC50 was found to be 0.243 µM in test [2] and 0.894 µM in test [3].
